From ChEMBL document CHEMBL1154212, “Candenatenins A-F, phenolic compounds from the heartwood of Dalbergia candenatensis” (J Nat Prod, 2009) come the findings set out here.

Holding throughout (type): functional, cell-based
In one assay the test system is HT-29. The assay can be described thus: Cytotoxicity against human HT-29 cells by SRB staining-based fluorescence cytometry. Put shortly: (§1)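 Cytotoxicity assay run with camptothecin as the reference anticancer standard.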
Background: In SRB staining, fixed cells bind dye roughly in proportion to their protein.

For another assay, the system named is HeLa. The assay is described as follows: Cytotoxicity against human HeLa cells by SRB staining-based fluorescence cytometry. Put shortly:
as §1

A further assay has as its system MCF7. The assay can be described thus: Cytotoxicity against human MCF7 cells by SRB staining-based fluorescence cytometry. In short, it runs like this:
as §1

A further assay deals with KB. The assay is described as follows: Cytotoxicity against human KB cells by SRB staining-based fluorescence cytometry. In short, it runs like this: as §1
The mark [1] stands for this setting: Homo sapiens, HT-29, read-out: IC50.
Setting [2] is: Homo sapiens, HeLa, read-out: IC50.
Where [3] appears, read: Homo sapiens, MCF7, read-out: IC50.
The mark [4] stands for this setting: Homo sapiens, KB, read-out: IC50.

`COc1ccc(/C=C/Cc2ccc(O)c(OC)c2OC)cc1O` [CANDENATENIN A]: the half-maximal inhibitory concentration (IC50) with HT-29 (setting [1]) was 41.1 µM; in the assay with HeLa (setting [2]), 79 µM; with MCF7 (setting [3]) it was 74.3 µM; in the assay on KB (setting [4]) it was 42.7 µM.
Taken in the same sequence, the figures for `COc1ccccc1/C=C/C[C@@]1(O)C=CC(=O)CC1` were 17.8 µM, 54.2 µM, 48.8 µM and 70.9 µM.
As for `CC[C@@]1(O)C(=O)OCc2c1cc1n(c2=O)Cc2cc3ccccc3nc2-1` [CAMPTOTHECIN], the IC50 with HT-29 (setting [1]), with HeLa (setting [2]), with MCF7 (setting [3]) and with KB (setting [4]) was 1.22 µM in each case.
Take `COc1c(O)ccc([C@@H]2C=Cc3cc(O)ccc3O2)c1OC`: the half-maximal inhibitory concentration (IC50) result in the assay with HT-29 (ht-29), with HeLa (hela), with MCF7 (mcf7) and in the assay on KB (kb) was “Not Active” throughout.
With `COc1cc(O)c2c(c1)O[C@H](c1ccccc1)[C@@H](O)C2=O`, the 50% inhibitory concentration (IC50) with HT-29 (setting [1]) turned out to be 46.5 µM; in the assay on HeLa (setting [2]), 79 µM; in the assay with MCF7 (setting [3]), 49.3 µM; in the assay with KB (setting [4]) it was 73.8 µM.
With `COc1ccc([C@@H]2COc3c(ccc(O)c3C/C=C(\C)CCC=C(C)C)C2)cc1`, the half-maximal inhibitory concentration (IC50) result with HT-29 (ht-29), with HeLa (hela), in the assay with MCF7 (mcf7) and with KB (kb) was “Not Active” throughout.
For `CC(C)=CCC/C(C)=C/Cc1c(O)cc(O)c2c1O[C@H](c1ccc(O)cc1)CC2=O` [SOPHORAFLAVANONE A], the IC50 result with HT-29 (ht-29), with HeLa (hela), with MCF7 (mcf7) and in the assay with KB (kb) was “Not Active” each time.
In the case of `COc1ccc2c(c1C/C=C(\C)CCC=C(C)C)OC[C@@H]1c3cc4c(cc3O[C@H]21)OCO4` [NUTIDUCOL], the IC50 result with HT-29 (ht-29), in the assay on HeLa (hela), in the assay on MCF7 (mcf7) and in the assay on KB (kb) was “Not Active” throughout.
With `COc1ccc2c(c1O)OC[C@@H]1c3cc4c(cc3O[C@H]21)OCO4`, the IC50 entry in the assay with HT-29 (ht-29), in the assay with HeLa (hela), in the assay on MCF7 (mcf7) and in the assay with KB (kb) was “Not Active” in each case.
For `CO[C@H]1CC(=O)CC[C@@]1(O)C/C=C/c1ccccc1`, the concentration for half-maximal inhibition (IC50) in the assay on HT-29 (setting [1]) turned out to be 48.1 µM; in the assay with HeLa (setting [2]), 53.1 µM; in the assay with MCF7 (setting [3]) it was 44.1 µM; in the assay on KB (setting [4]) it was 85 µM.
As for `O=C1C=C[C@](O)(C/C=C/c2ccccc2)CC1` [(1'R)-CANDENATENIN B], the IC50 in the assay on HT-29 (setting [1]) came out at 19.7 µM; in the assay on HeLa (setting [2]) it was 55.7 µM; in the assay on MCF7 (setting [3]), 54.4 µM; in the assay on KB (setting [4]), 83.7 µM.

What is called IC50 is the concentration that gives 50% inhibition.
